This passage reports Activity and Time results from ChEMBL document CHEMBL3616437, “Thiazole compounds with activity against Cryptococcus gattii and Cryptococcus neoformans in vitro” (Eur J Med Chem, 2015).

The source made the active and inactive calls. The calls are words filed in the database; no cut-off is given here.

For assay [1], the system named is Cryptococcus neoformans. The assay can be described thus: Antifungal activity against Cryptococcus neoformans 28JF assessed as reduction in cell viability at 0.9 uM after 6 to 72 hrs by MTT assay. The class given is functional. On the technique in general: Tetrazolium assays rely on reduction of a dye to a coloured formazan, in cell work by metabolically active cells.

Assay [2] relates to Cryptococcus neoformans. Description: Antifungal activity against Cryptococcus neoformans ATCC 62066 assessed as reduction in cell viability at 0.9 uM after 6 to 72 hrs by MTT assay. The format is functional.
Assay [3] concerns Cryptococcus neoformans. Description: Post-antifungal activity against Cryptococcus neoformans CN31 assessed as organism required time to achieve cell population of 10^4 cells/ml at 0.9 uM treated for 1 hr by MTT assay in presence of 0.05 uM amphotericin B. The class given is functional.
The subject of assay [4] is Cryptococcus neoformans. Description: Post-antifungal activity against Cryptococcus neoformans CN31 assessed as organism required time to achieve cell population of 10^4 cells/ml at 0.9 uM treated for 1 hr by MTT assay. The class given is functional.
Assay [5] relates to Cryptococcus neoformans. The assay can be described thus: Antifungal activity against Cryptococcus neoformans VM-MCMMPI assessed as reduction in cell viability at 0.9 uM after 6 to 72 hrs by MTT assay. The class given is functional.
For assay [6], the system named is Cryptococcus neoformans. The assay can be described thus: Antifungal activity against Cryptococcus neoformans CN31 assessed as reduction in cell viability at 0.9 uM after 6 to 72 hrs by MTT assay. The class given is functional.
The subject of assay [7] is Cryptococcus gattii species complex. Description: Post-antifungal activity against Cryptococcus gattii L27/01 assessed as organism required time to achieve cell population of 10^4 cells/ml at 0.45 uM treated for 1 hr by MTT assay. The format is functional, Cryptococcus bacillisporus.
Assay [8] has as its system Cryptococcus neoformans. The assay can be described thus: Antifungal activity against Cryptococcus neoformans ATCC 28957 assessed as reduction in cell viability at 0.9 uM after 6 to 72 hrs by MTT assay. The format is functional.
The test system of assay [9] is Cryptococcus gattii species complex. The assay can be described thus: Antifungal activity against Cryptococcus gattii 196L/03 assessed as reduction in ergosterol content at MIC after 24 hrs by spectrophotometric analysis in presence of amphotericin B. The format is functional, organism-based. As to conditions: Cryptococcus bacillisporus. Put shortly: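 Pellet washed and weighed, then saponified in 25% ethanolic KOH at 85°C for 1 h. Extracted with water and n-heptane, read at 282 and 230 nm. Ergosterol taken from a standard curve and expressed as % of growth control.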

Assay [10] relates to Cryptococcus neoformans. Description: Antifungal activity against Cryptococcus neoformans 5396 assessed as reduction in cell viability at 0.9 uM after 6 to 72 hrs by MTT assay. The class given is functional.
In assay [11] the test system is Cryptococcus neoformans. Description: Antifungal activity against Cryptococcus neoformans ATCC 28957 assessed as reduction in cell viability at 1.9 uM after 6 to 72 hrs by MTT assay. The class given is functional.
Assay [12] deals with Cryptococcus neoformans. The assay can be described thus: Antifungal activity against Cryptococcus neoformans ATCC 24067 assessed as reduction in cell viability at 1.9 uM after 6 to 72 hrs by MTT assay. The class given is functional.
The test system of assay [13] is Cryptococcus neoformans. The assay can be described thus: Antifungal activity against Cryptococcus neoformans 96806 assessed as reduction in cell viability at 1.9 uM after 6 to 72 hrs by MTT assay. The format is functional.
Assay [14] relates to Cryptococcus neoformans. Description: Antifungal activity against Cryptococcus neoformans VM-MCMMPI assessed as reduction in cell viability at 1.9 uM after 6 to 72 hrs by MTT assay. The class given is functional.
The test system of assay [15] is Cryptococcus neoformans. The assay can be described thus: Antifungal activity against Cryptococcus neoformans ATCC 62066 assessed as reduction in cell viability at 1.9 uM after 6 to 72 hrs by MTT assay. The class given is functional.
Assay [16] has as its system Cryptococcus gattii species complex. The assay can be described thus: Antifungal activity against Cryptococcus gattii 135L/03 assessed as reduction in cell viability at 26 uM after 6 to 72 hrs by MTT assay. The format is functional, Cryptococcus bacillisporus. Put shortly:
(§1)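 Time-kill setup: colonies from two 48 h, 35°C SDA passages were suspended in saline to 70% transmittance at 530 nm. They were then diluted to 1-5 x10^3 cells/mL in RPMI with L-glutamine buffered to pH 7.0 with 0.165 M MOPS. Plates were incubated at 35°C for 0-72 h, then MTT (5.0 mg/mL) was added for 3 h. After isopropanol, absorbance was read at 490 nm. Drug-free controls were included, results were confirmed by SDA colony counts, and assays were run in triplicate.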

Assay [17] relates to Cryptococcus neoformans. The assay can be described thus: Antifungal activity against Cryptococcus neoformans CN31 assessed as reduction in cell viability at 26 uM after 6 to 72 hrs by MTT assay. The class given is functional. Put shortly:
as §1

Assay [18] concerns Cryptococcus neoformans. The assay can be described thus: Antifungal activity against Cryptococcus neoformans F10 assessed as reduction in cell viability at 26 uM after 6 to 72 hrs by MTT assay. The class given is functional. The gist of the method: as §1
The test system of assay [19] is Cryptococcus neoformans. The assay can be described thus: Antifungal activity against Cryptococcus neoformans ATCC 24067 assessed as reduction in cell viability at 26 uM after 6 to 72 hrs by MTT assay. The format is functional. Put shortly:
as §1

The test system of assay [20] is Cryptococcus neoformans. Description: Antifungal activity against Cryptococcus gattii ATCC 24065 assessed as reduction in cell viability at 26 uM after 6 to 72 hrs by MTT assay. The class given is functional, Cryptococcus bacillisporus. Put shortly: as §1
Assay [21] has as its system Cryptococcus gattii species complex. Description: Antifungal activity against Cryptococcus gattii 196L/03 assessed as reduction in cell viability at 26 uM after 6 to 72 hrs by MTT assay. The format is functional, Cryptococcus bacillisporus. The gist of the method:
as §1

The test system is the same in assay [22]. The assay can be described thus: Antifungal activity against Cryptococcus gattii ICB181 assessed as reduction in cell viability at 26 uM after 6 to 72 hrs by MTT assay. The format is functional, Cryptococcus bacillisporus. Put shortly: as §1
Assay [23] has as its system Cryptococcus neoformans. The assay can be described thus: Antifungal activity against Cryptococcus neoformans ATCC 62066 assessed as reduction in cell viability at 26 uM after 6 to 72 hrs by MTT assay. The class given is functional. The gist of the method: as §1
Assay [24] relates to Cryptococcus gattii species complex. Description: Antifungal activity against Cryptococcus gattii 547/OTTI-97-PI-10 assessed as reduction in cell viability at 26 uM after 6 to 72 hrs by MTT assay. The format is functional, Cryptococcus bacillisporus. The gist of the method:
as §1

Assay [25] deals with Cryptococcus neoformans. The assay can be described thus: Antifungal activity against Cryptococcus neoformans 28JF assessed as reduction in cell viability at 26 uM after 6 to 72 hrs by MTT assay. The class given is functional. The gist of the method: as §1
In assay [26] the test system is Cryptococcus neoformans. Description: Antifungal activity against Cryptococcus neoformans 27JF assessed as reduction in cell viability at 26 uM after 6 to 72 hrs by MTT assay. The format is functional. Put shortly:
as §1

The subject of assay [27] is Cryptococcus neoformans. Description: Antifungal activity against Cryptococcus neoformans ATCC 28957 assessed as reduction in cell viability at 0.12 uM after 6 to 72 hrs by MTT assay. The class given is functional.
Assay [28] deals with Cryptococcus gattii species complex. Description: Antifungal activity against Cryptococcus gattii 1913ER assessed as reduction in cell viability at 0.12 uM after 6 to 72 hrs by MTT assay. The format is functional, Cryptococcus bacillisporus.
Assay [29] has the same test system. Description: Antifungal activity against Cryptococcus gattii ATCC 24065 assessed as reduction in cell viability at 0.12 uM after 6 to 72 hrs by MTT assay.
Assay [30] deals with Cryptococcus neoformans. The assay can be described thus: Antifungal activity against Cryptococcus neoformans LMM820 assessed as reduction in cell viability at 0.12 uM after 6 to 72 hrs by MTT assay. The class given is functional.
Assay [31] concerns Cryptococcus gattii species complex. The assay can be described thus: Antifungal activity against Cryptococcus gattii L28/02 assessed as reduction in cell viability at 0.12 uM after 6 to 72 hrs by MTT assay. The format is functional, Cryptococcus bacillisporus.
Assay [32] relates to Cryptococcus neoformans. The assay can be described thus: Antifungal activity against Cryptococcus neoformans 5396 assessed as reduction in cell viability at 0.12 uM after 6 to 72 hrs by MTT assay. The format is functional.
Assay [33] deals with Cryptococcus gattii species complex. The assay can be described thus: Post-antifungal activity against Cryptococcus gattii L27/01 assessed as organism required time to achieve cell population of 10^4 cells/ml at 0.11 uM treated for 1 hr by MTT assay. The format is functional, Cryptococcus bacillisporus.
In assay [34] the test system is Cryptococcus neoformans. Description: Antifungal activity against Cryptococcus neoformans ATCC 62066 assessed as reduction in cell viability at 0.12 uM after 6 to 72 hrs by MTT assay. The format is functional.
Assay [35] concerns Cryptococcus gattii species complex. Description: Antifungal activity against Cryptococcus gattii 23/10993 assessed as reduction in cell viability at 0.12 uM after 6 to 72 hrs by MTT assay. The class given is functional, Cryptococcus bacillisporus.

Consider `COc1ccc(-c2csc(N/N=C(\C)CCO)n2)cc1`, for which the Activity in the assay with Cryptococcus neoformans [1], with Cryptococcus neoformans [2], in the assay with Cryptococcus neoformans [5], in the assay with Cryptococcus neoformans [6], in the assay on Cryptococcus neoformans [8] and with Cryptococcus neoformans [10] was 90% throughout. In addition, the results for the Time (in the assay on Cryptococcus neoformans [3]; with Cryptococcus neoformans [4]; in assay [7]) were 2.1 h, 2.8 h and 1.7 h, respectively. In assay [9], the result was inactive.
As for `C(=N\Nc1nc(-c2ccccc2)cs1)/C1CCCCC1`, the Activity in the assay with Cryptococcus neoformans [11], in the assay on Cryptococcus neoformans [12], in the assay with Cryptococcus neoformans [13], in the assay with Cryptococcus neoformans [14] and in the assay with Cryptococcus neoformans [15] was 90% in each case.
Take `OC(Cn1cncn1)(Cn1cncn1)c1ccc(F)cc1F` [FLUCONAZOLE]: the Activity (in [16]; in the assay on Cryptococcus neoformans [17]; in the assay on Cryptococcus neoformans [18]; with Cryptococcus neoformans [19]; with Cryptococcus neoformans [20]; in assay [21]) was 80% each time. For the same compound, the Activity (in assay [22]; in the assay on Cryptococcus neoformans [23]; in assay [24]; in the assay with Cryptococcus neoformans [25]; in the assay with Cryptococcus neoformans [26]) was 80% throughout.
In the case of `C[C@@H]1[C@H](O)[C@@H](C)/C=C/C=C/C=C/C=C/C=C/C=C/C=C/[C@H](O[C@@H]2O[C@H](C)[C@@H](O)[C@H](N)[C@@H]2O)C[C@@H]2O[C@](O)(C[C@@H](O)C[C@@H](O)[C@H](O)CC[C@@H](O)C[C@@H](O)CC(=O)O[C@H]1C)C[C@H](O)[C@H]2C(=O)O` [AMPHOTERICIN B], the Activity (in the assay on Cryptococcus neoformans [27]; in assay [28]; in assay [29]; with Cryptococcus neoformans [30]; in assay [31]; in the assay on Cryptococcus neoformans [32]) was 90% in each case. Also, the Activity (with Cryptococcus neoformans [34]; in assay [35]) was 90% in each case. Also, the Time in [33] turned out to be 2.65 h.
